# Assay results from ChEMBL document CHEMBL2163325, “Discovery of phosphoinositide 3-kinases (PI3K) p110β isoform inhibitor 4-[2-hydroxyethyl(1-naphthylmethyl)amino]-6-[(2S)-2-methylmorpholin-4-yl]-1H-pyrimidin-2-one, an effective antithrombotic agent without associated bleeding and insulin resistance” (Bioorg Med Chem Lett, 2012).
# Legend:
# [1] = target: Phosphatidylinositol 4,5-bisphosphate 3-kinase catalytic subunit alpha isoform (Homo sapiens, UniProt P42336); experiment: Inhibition of human recombinant His6-tagged PI3K p110alpha expressed in baculovirus infected cells using DiC8-PI(4,5)P2 as substrate after 20 mins by AlphaScreen assay
# [2] = target: Phosphatidylinositol 4,5-bisphosphate 3-kinase catalytic subunit beta isoform (Homo sapiens, UniProt P42338); experiment: Inhibition of human recombinant His6-tagged PI3K p110beta expressed in baculovirus infected cells using DiC8-PI(4,5)P2 as substrate after 20 mins by AlphaScreen assay
# [3] = Lipophilicity, log D of the compound at pH 7.4 by HPLC analysis; format: physicochemical; conditions: buffer
# How it was run: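 LogD measured at pH 7.4 by HPLC.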
# Homo sapiens = species on record: Homo sapiens; experiment: Selectivity ratio of IC50 for human PI3K p110alpha to IC50 for human PI3K p110beta
# Cytochrome P450 2C9 = Cytochrome P450 2C9 (Homo sapiens, UniProt P11712); experiment: Inhibition of CYP2C9; format: ADME
# Cytochrome P450 3A4 = Cytochrome P450 3A4 (Homo sapiens, UniProt P08684); experiment: Inhibition of CYP3A4; format: ADME
# [4] = Toxicity in human adipocytes assessed as inhibition of insulin-induced glucose uptake; format: cell-based, Adipocyte
# Rattus norvegicus = experiment: Toxicity in overnight fasted Sprague-Dawley rat assessed as induction of insulin resistance administered as 30 mins infusion; format: organism-based; conditions: in vivo, iv, 0.5 h
# How it was run: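 Overnight fasted SD rats (N = 6) infused with 4 consecutive escalating doses, each over 30 min. Blood taken at the end of each interval for plasma exposure, glucose and insulin. HOMA index is glucose × insulin, normalized to vehicle controls (N = 4) and pretreatment medians. Mean ± SEM.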
# Phosphatidylinositol 4,5-bisphosphate 3-kinase catalytic subunit alpha isoform, sequence (P42336 whole entry, canonical isoform): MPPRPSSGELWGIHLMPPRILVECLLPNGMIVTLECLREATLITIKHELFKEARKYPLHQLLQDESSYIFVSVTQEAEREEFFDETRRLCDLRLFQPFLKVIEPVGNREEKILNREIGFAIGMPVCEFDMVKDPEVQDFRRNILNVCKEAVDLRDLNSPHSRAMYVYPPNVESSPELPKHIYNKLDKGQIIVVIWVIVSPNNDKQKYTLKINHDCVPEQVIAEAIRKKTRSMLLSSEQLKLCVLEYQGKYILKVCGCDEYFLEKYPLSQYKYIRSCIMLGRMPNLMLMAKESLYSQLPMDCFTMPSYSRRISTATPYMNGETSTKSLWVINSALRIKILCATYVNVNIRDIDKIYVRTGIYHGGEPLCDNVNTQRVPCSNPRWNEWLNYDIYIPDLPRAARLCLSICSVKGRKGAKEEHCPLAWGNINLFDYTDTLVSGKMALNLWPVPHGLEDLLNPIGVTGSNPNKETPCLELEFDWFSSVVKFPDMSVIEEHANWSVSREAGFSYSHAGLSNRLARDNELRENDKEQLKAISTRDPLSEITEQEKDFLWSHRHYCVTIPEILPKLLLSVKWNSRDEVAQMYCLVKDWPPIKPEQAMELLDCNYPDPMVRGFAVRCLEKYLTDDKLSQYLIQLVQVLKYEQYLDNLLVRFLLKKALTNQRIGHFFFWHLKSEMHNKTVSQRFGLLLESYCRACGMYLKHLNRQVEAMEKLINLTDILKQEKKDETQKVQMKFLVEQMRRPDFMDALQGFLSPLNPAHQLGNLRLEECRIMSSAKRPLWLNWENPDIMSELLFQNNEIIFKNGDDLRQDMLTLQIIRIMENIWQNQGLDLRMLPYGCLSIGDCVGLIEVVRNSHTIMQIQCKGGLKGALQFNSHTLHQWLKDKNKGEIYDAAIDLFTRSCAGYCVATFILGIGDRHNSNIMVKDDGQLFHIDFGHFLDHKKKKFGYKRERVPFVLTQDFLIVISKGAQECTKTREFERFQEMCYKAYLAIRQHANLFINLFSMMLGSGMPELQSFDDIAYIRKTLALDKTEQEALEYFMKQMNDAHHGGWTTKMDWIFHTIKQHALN
# Phosphatidylinositol 4,5-bisphosphate 3-kinase catalytic subunit beta isoform, sequence (P42338 whole entry, canonical isoform): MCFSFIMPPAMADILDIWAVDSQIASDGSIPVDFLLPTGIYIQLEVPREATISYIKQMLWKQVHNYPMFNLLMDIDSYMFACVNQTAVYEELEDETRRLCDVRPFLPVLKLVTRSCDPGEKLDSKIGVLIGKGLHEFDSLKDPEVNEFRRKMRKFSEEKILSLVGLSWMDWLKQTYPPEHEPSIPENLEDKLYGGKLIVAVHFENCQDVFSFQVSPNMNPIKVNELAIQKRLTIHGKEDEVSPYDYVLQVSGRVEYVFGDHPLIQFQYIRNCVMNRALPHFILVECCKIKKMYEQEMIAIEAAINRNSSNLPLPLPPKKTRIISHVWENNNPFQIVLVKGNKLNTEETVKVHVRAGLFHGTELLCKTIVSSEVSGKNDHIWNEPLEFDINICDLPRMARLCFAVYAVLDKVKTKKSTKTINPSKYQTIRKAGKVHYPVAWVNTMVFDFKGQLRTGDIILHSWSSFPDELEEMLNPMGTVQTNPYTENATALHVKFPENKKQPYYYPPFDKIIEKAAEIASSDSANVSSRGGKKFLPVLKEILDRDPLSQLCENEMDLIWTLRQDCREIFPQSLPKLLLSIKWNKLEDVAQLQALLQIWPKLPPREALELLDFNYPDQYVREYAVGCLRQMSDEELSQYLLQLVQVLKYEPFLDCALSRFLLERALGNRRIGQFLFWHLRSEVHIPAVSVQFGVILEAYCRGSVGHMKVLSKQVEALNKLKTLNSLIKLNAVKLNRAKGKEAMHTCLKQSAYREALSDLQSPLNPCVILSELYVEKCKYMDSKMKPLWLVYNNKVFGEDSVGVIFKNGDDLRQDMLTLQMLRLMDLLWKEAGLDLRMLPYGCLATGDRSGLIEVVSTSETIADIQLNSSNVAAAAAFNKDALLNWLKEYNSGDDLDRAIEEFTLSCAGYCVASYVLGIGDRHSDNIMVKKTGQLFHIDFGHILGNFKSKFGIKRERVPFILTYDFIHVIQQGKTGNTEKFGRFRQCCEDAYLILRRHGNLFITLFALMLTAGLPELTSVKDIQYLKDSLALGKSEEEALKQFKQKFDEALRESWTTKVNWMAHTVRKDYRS
# Cytochrome P450 2C9, sequence (P11712 whole entry): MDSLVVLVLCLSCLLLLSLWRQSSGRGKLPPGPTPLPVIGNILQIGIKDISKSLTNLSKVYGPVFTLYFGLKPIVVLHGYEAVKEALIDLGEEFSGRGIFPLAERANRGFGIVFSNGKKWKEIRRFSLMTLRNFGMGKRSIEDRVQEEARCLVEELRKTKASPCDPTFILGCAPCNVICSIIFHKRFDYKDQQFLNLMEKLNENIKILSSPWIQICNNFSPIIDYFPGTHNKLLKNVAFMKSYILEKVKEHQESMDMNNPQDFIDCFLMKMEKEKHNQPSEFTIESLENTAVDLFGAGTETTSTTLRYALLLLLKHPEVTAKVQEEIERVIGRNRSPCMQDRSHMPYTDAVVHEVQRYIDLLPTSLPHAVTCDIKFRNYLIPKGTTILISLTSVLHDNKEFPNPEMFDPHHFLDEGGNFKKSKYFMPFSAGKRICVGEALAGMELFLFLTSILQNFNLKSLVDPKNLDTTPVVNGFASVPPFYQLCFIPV
# Cytochrome P450 3A4, sequence (P08684 whole entry): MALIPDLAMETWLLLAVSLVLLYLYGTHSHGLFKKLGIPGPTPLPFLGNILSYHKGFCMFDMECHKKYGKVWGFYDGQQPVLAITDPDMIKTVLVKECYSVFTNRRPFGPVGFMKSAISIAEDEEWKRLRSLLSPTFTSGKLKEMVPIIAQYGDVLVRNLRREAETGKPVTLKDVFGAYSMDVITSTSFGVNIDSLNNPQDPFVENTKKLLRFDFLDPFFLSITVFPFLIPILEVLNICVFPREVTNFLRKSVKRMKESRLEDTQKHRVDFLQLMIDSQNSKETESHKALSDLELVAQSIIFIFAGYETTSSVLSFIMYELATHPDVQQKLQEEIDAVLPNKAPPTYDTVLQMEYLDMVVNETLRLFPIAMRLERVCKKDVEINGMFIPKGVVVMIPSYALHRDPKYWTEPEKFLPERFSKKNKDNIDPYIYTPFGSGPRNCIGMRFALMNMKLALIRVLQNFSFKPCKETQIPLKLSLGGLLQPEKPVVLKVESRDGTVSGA
SMILES,IC50 [1] [µM],IC50 [2] [µM],logD [3],Ratio IC50 (Homo sapiens),IC50 (Cytochrome P450 2C9) [µM],IC50 (Cytochrome P450 3A4) [µM],IC50 [4] [µM],Activity (Rattus norvegicus)
CN(C)CCN(Cc1cccc2ccccc12)c1cc(N2CCOCC2)nc(=O)[nH]1,> 83.3,3.1,1.4,> 26,–,–,–,–
O=c1cc(-c2cn[nH]c2)nc(NCc2cccc3ccccc23)[nH]1,62.3,11,1.9,–,–,–,–,–
CCC(O)CN(Cc1cccc2ccccc12)c1cc(N2CCOCC2)nc(=O)[nH]1 (stereo unspecified),149,0.22,2.5,690,–,–,–,–
CN(C)CCCN(Cc1cccc2ccccc12)c1cc(N2CCOCC2)nc(=O)[nH]1,> 83.3,1.2,1.5,> 64,–,–,–,–
O=c1nc(N2CCOCC2)cc(N(CCO)Cc2cccc3ccccc23)[nH]1,30.8,0.09,1.55,340,–,–,–,–
CCN(Cc1cccc2ccccc12)c1cc(N2CCOCC2)nc(=O)[nH]1,82.8,0.13,2.5,628,–,–,–,–
Cc1cc(-c2cc(=O)[nH]c(NCc3cccc4ccccc34)n2)ccn1,0.84,0.007,2.6,–,0.4,0.7,–,–
CC1CN(c2cc(=O)[nH]c(NCc3cccc4ccccc34)n2)CCO1 (stereo unspecified),2.2,0.034,2.9,65,–,–,–,–
C[C@@H]1CN(c2cc(N(CCO)Cc3cccc4ccccc34)[nH]c(=O)n2)CCO1,349,1,1.9,–,–,–,–,–
COC1CN(c2cc(=O)[nH]c(NCc3cccc4ccccc34)n2)C1,82.6,24,2.7,–,–,–,–,–
O=c1nc(N2CCOCC2)cc(N(Cc2cccc3ccccc23)C2CC2)[nH]1,76,0.97,2.6,78,–,–,–,–
CC(O)CN(Cc1cccc2ccccc12)c1cc(N2CCOCC2)nc(=O)[nH]1 (stereo unspecified),112,0.14,2,808,–,–,–,–
CN(Cc1cccc2ccccc12)c1cc(N2CCOCC2)nc(=O)[nH]1,212,0.6,2.37,355,–,–,–,–
O=c1nc(N2CCOCC2)cc(N(Cc2cccc3ccccc23)CC(O)C(F)(F)F)[nH]1 (stereo unspecified),56.9,0.98,3,58,–,–,–,–
CC(C)(CO)CN(Cc1cccc2ccccc12)c1cc(N2CCOCC2)nc(=O)[nH]1,205,1.4,3.15,143,–,–,–,–
Cc1cc([C@@H](C)Nc2ccccc2C(=O)O)c2nc(N3CCOCC3)cc(=O)n2c1 [AZD-6482],–,–,–,–,–,–,4.4,Dose-dependent effect
O=c1cc(N2CCC(O)CC2)nc(NCc2cccc3ccccc23)[nH]1,160,31,1.6,–,–,–,–,–
O=c1nc(N2CCOCC2)cc(N(CCCCO)Cc2cccc3ccccc23)[nH]1,73.7,0.2,1.8,373,–,–,–,–
O=c1nc(N2CCOCC2)cc(N(CCCO)Cc2cccc3ccccc23)[nH]1,51.5,0.1,1.75,524,–,–,–,–
